Measurements: ChEMBL document CHEMBL4308921, “Structure-Activity Relationships of Central Nervous System Penetration by Fatty Acid Amide Hydrolase (FAAH)-Targeted Thyromimetic Prodrugs” (ACS Med Chem Lett, 2019)

Assays:
[1] = Prodrug activation in C57BL/6 mouse brain assessed as FAAH-mediated sobetirome formation at 3.05 umol/kg, ip after 1 hr by LC-MS/MS analysis; type: organism-based; settings: in vivo
[2] = Prodrug activation in C57BL/6 mouse serum assessed as FAAH-mediated sobetirome formation at 3.05 umol/kg, ip after 1 hr by LC-MS/MS analysis; type: organism-based; settings: in vivo
[3] = Brain to serum permeability coefficient, Kp of the compound in C57BL/6 mouse assessed as sobetirome level at 3.05 umol/kg, ip after 1 hr by LC-MS/MS analysis; type: ADME, organism-based
[4] = target: T1, Fatty-acid amide hydrolase 1 (Homo sapiens, UniProt O00519); assay: Prodrug activation in COS7 cells overexpressing human FAAH assessed as FAAH-mediated sobetirome formation by measuring compound hydrolysis rate at 100 uM by LC-MS/MS analysis; type: cell-based
T1 sequence (O00519 whole entry): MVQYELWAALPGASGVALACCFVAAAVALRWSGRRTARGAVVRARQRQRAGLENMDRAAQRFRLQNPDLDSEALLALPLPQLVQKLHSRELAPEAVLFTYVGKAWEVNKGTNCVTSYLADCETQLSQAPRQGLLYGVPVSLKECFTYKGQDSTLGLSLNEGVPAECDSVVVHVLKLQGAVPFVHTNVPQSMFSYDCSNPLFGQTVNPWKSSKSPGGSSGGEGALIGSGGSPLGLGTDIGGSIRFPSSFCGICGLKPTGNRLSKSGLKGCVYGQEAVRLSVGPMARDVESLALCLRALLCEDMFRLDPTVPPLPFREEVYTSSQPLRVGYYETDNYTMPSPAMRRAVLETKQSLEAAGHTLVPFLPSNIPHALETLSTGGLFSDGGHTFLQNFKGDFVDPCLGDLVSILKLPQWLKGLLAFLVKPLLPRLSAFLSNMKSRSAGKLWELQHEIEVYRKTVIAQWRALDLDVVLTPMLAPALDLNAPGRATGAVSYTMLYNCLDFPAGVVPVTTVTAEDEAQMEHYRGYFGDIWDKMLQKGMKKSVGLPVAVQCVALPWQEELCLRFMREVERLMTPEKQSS
In short: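 Hydrolysis kinetics were measured in homogenate of COS-7 cells overexpressing human FAAH, with prodrug substrate at 100 µM. Rate is given as nmol mg-1 min-1, mean ± SEM, n = 3.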

[5] = Brain to serum permeability coefficient, Kp of the compound in C57BL/6 mouse at 3.05 umol/kg, ip after 1 hr by LC-MS/MS analysis; type: ADME, organism-based
[6] = Drug uptake in C57BL/6 mouse brain at 3.05 umol/kg, ip after 1 hr by LC-MS/MS analysis; type: ADME, organism-based; settings: read-out: Drug uptake
[7] = Drug uptake in C57BL/6 mouse serum at 3.05 umol/kg, ip after 1 hr by LC-MS/MS analysis; type: ADME, organism-based; settings: read-out: Drug uptake

Q: Which Drug uptake [1] does the source give for `Cc1cc(OCC(=O)NCCO)cc(C)c1Cc1ccc(O)c(C(C)C)c1` here?
A: 25.5 ng/g

Q: And the Drug uptake [2]?
A: 66.8 ng/g

Q: And the Kp [3]?
A: 0.37

Q: What about the Drug metabolism [4] of the same compound?
A: 4.8 nmol/mg/min

Q: For `Cc1cc(OCC(=O)NCC(F)F)cc(C)c1Cc1ccc(O)c(C(C)C)c1`, which Drug uptake [1] is on record?
A: 125.4 ng/g

Q: What about the Drug uptake [2] of the same compound?
A: 128.8 ng/g

Q: And the Kp [3]?
A: 1.04

Q: And the Drug metabolism [4]?
A: 3.4 nmol/mg/min

Q: What does the source list for `Cc1cc(OCC(=O)NC2COC2)cc(C)c1Cc1ccc(O)c(C(C)C)c1`?
A: Drug uptake [1]: 79.2 ng/g; Drug uptake [2]: 110.6 ng/g; Kp [3]: 0.75; Drug metabolism [4]: 3.7 nmol/mg/min

Q: Which Drug uptake [1] does the source give for `Cc1cc(OCC(=O)NCC#N)cc(C)c1Cc1ccc(O)c(C(C)C)c1` here?
A: 59.9 ng/g

Q: And the Drug uptake [2]?
A: 107.7 ng/g

Q: And the Kp [3]?
A: 0.57

Q: And the Drug metabolism [4]?
A: 5 nmol/mg/min

Q: What does the source list for `Cc1cc(OCC(=O)Nc2cccc(F)c2)cc(C)c1Cc1ccc(O)c(C(C)C)c1`?
A: Drug uptake [1]: 15.4 ng/g; Drug uptake [2]: 383.8 ng/g; Kp [3]: 0.04; Drug metabolism [4]: 2.1 nmol/mg/min

Q: With `Cc1cc(OCC(=O)NC2CC2)cc(C)c1Cc1ccc(O)c(C(C)C)c1` as the compound, how does the Drug uptake [1] read?
A: 58 ng/g

Q: What about the Drug uptake [2] of the same compound?
A: 23.8 ng/g

Q: What about the Kp [3] of the same compound?
A: 2.49

Q: What about the Drug metabolism [4] of the same compound?
A: 3.2 nmol/mg/min

Q: With `Cc1cc(OCC(=O)Nc2ccccc2O)cc(C)c1Cc1ccc(O)c(C(C)C)c1` as the compound, how does the Drug uptake [1] read?
A: 7.4 ng/g

Q: And the Drug uptake [2]?
A: 174.7 ng/g

Q: What about the Kp [3] of the same compound?
A: 0.04

Q: And the Drug metabolism [4]?
A: 1.4 nmol/mg/min

Q: With `CCNC(=O)COc1cc(C)c(Cc2ccc(O)c(C(C)C)c2)c(C)c1` as the compound, how does the Drug uptake [1] read?
A: 58.2 ng/g

Q: And the Drug uptake [2]?
A: 21.5 ng/g

Q: And the Kp [3]?
A: 2.74

Q: And the Drug metabolism [4]?
A: 3.4 nmol/mg/min

Q: For `Cc1cc(OCC(=O)Nc2cccc(O)c2)cc(C)c1Cc1ccc(O)c(C(C)C)c1`, which Drug uptake [1] is on record?
A: 12.8 ng/g

Q: And the Drug uptake [2]?
A: 325.7 ng/g

Q: And the Kp [3]?
A: 0.04

Q: And the Drug metabolism [4]?
A: 10.1 nmol/mg/min

Q: For `Cc1cc(OCC(=O)NO)cc(C)c1Cc1ccc(O)c(C(C)C)c1`, which Drug uptake [1] is on record?
A: 2.8 ng/g

Q: What about the Drug uptake [2] of the same compound?
A: 127.7 ng/g

Q: What about the Kp [3] of the same compound?
A: 0.03

Q: What about the Drug metabolism [4] of the same compound?
A: 4.9 nmol/mg/min

Q: For `Cc1cc(OCC(=O)NC(C)CO)cc(C)c1Cc1ccc(O)c(C(C)C)c1` (stereo not given), which Drug uptake [1] is on record?
A: 22.3 ng/g

Q: And the Drug uptake [2]?
A: 33.7 ng/g

Q: What about the Kp [3] of the same compound?
A: 0.69

Q: What about the Drug metabolism [4] of the same compound?
A: 4.5 nmol/mg/min

Q: Which Drug uptake [1] does the source give for `Cc1cc(OCC(=O)NCC(C)O)cc(C)c1Cc1ccc(O)c(C(C)C)c1` (stereo not given) here?
A: 38.7 ng/g

Q: What about the Drug uptake [2] of the same compound?
A: 55.7 ng/g

Q: And the Kp [3]?
A: 0.72

Q: What about the Drug metabolism [4] of the same compound?
A: 3.6 nmol/mg/min

Q: With `Cc1cc(OCC(=O)NC(CO)CO)cc(C)c1Cc1ccc(O)c(C(C)C)c1` as the compound, how does the Drug uptake [1] read?
A: 2.6 ng/g

Q: And the Drug uptake [2]?
A: 98 ng/g

Q: And the Kp [3]?
A: 0.03

Q: And the Drug metabolism [4]?
A: 3.7 nmol/mg/min

Q: Which results are given for `Cc1cc(OCC(N)=O)cc(C)c1Cc1ccc(O)c(C(C)C)c1`?
A: Drug uptake [1]: 93.9 ng/g; Drug uptake [2]: 79.5 ng/g; Kp [3]: 1.17; Drug metabolism [4]: 4.7 nmol/mg/min

Q: Which Drug uptake [1] does the source give for `Cc1cc(OCC(=O)NCCc2ccc(O)c(O)c2)cc(C)c1Cc1ccc(O)c(C(C)C)c1` here?
A: 7.4 ng/g

Q: And the Drug uptake [2]?
A: 4.9 ng/g

Q: What about the Kp [3] of the same compound?
A: 0.94

Q: And the Drug metabolism [4]?
A: 0.8 nmol/mg/min

Q: Which results are given for `Cc1cc(OCC(=O)NCCF)cc(C)c1Cc1ccc(O)c(C(C)C)c1`?
A: Drug uptake [1]: 107.1 ng/g; Drug uptake [2]: 64.2 ng/g; Kp [3]: 1.7; Drug metabolism [4]: 3.5 nmol/mg/min

Q: Which results are given for `CCCNC(=O)COc1cc(C)c(Cc2ccc(O)c(C(C)C)c2)c(C)c1`?
A: Drug uptake [1]: 20.2 ng/g; Drug uptake [2]: 16.9 ng/g; Kp [3]: 1.15; Drug metabolism [4]: 2.6 nmol/mg/min

Q: With `Cc1cc(OCC(=O)NCc2ccccc2)cc(C)c1Cc1ccc(O)c(C(C)C)c1` as the compound, how does the Drug uptake [1] read?
A: 15.7 ng/g

Q: What about the Drug uptake [2] of the same compound?
A: 15.2 ng/g

Q: What about the Kp [3] of the same compound?
A: 0.95

Q: What about the Drug metabolism [4] of the same compound?
A: 1.7 nmol/mg/min

Q: Which results are given for `Cc1cc(OCC(=O)O)cc(C)c1Cc1ccc(O)c(C(C)C)c1` [SOBETIROME]?
A: Kp at 1 h [5]: 0.03; concentration at 1 h [6]: 3.6 ng/g; concentration at 1 h [7]: 319 ng/g

Q: With `CONC(=O)COc1cc(C)c(Cc2ccc(O)c(C(C)C)c2)c(C)c1` as the compound, how does the Drug uptake [1] read?
A: 8.4 ng/g

Q: And the Drug uptake [2]?
A: 209.7 ng/g

Q: And the Kp [3]?
A: 0.04

Q: What about the Drug metabolism [4] of the same compound?
A: 4.1 nmol/mg/min

Q: Which results are given for `C#CCNC(=O)COc1cc(C)c(Cc2ccc(O)c(C(C)C)c2)c(C)c1`?
A: Drug uptake [1]: 59.5 ng/g; Drug uptake [2]: 59.4 ng/g; Kp [3]: 0.99; Drug metabolism [4]: 3.2 nmol/mg/min

Q: Which results are given for `Cc1cc(OCC(=O)NCCc2ccccc2)cc(C)c1Cc1ccc(O)c(C(C)C)c1`?
A: Drug uptake [1]: 11.3 ng/g; Drug uptake [2]: 8.6 ng/g; Kp [3]: 1.31; Drug metabolism [4]: 1 nmol/mg/min

Q: With `Cc1cc(OCC(=O)NCCNS(C)(=O)=O)cc(C)c1Cc1ccc(O)c(C(C)C)c1` as the compound, how does the Drug uptake [1] read?
A: 1.6 ng/g

Q: What about the Drug uptake [2] of the same compound?
A: 26.2 ng/g

Q: What about the Kp [3] of the same compound?
A: 0.06

Q: What about the Drug metabolism [4] of the same compound?
A: 2.4 nmol/mg/min

Q: Which Drug uptake [1] does the source give for `C=CCNC(=O)COc1cc(C)c(Cc2ccc(O)c(C(C)C)c2)c(C)c1` here?
A: 33.4 ng/g

Q: And the Drug uptake [2]?
A: 25.4 ng/g

Q: What about the Kp [3] of the same compound?
A: 1.23

Q: And the Drug metabolism [4]?
A: 3.6 nmol/mg/min

Q: For `Cc1cc(OCC(=O)NCCS(=O)(=O)[O-])cc(C)c1Cc1ccc(O)c(C(C)C)c1.[Na+]`, which Drug uptake [1] is on record?
A: 7.1 ng/g

Q: What about the Drug uptake [2] of the same compound?
A: 45.7 ng/g

Q: What about the Kp [3] of the same compound?
A: 0.18

Q: What about the Drug metabolism [4] of the same compound?
A: 8.9 nmol/mg/min

Q: What does the source list for `Cc1cc(OCC(=O)NCCN)cc(C)c1Cc1ccc(O)c(C(C)C)c1`?
A: Drug uptake [1]: 0.8 ng/g; Drug uptake [2]: 6.9 ng/g; Kp [3]: 0.07; Drug metabolism [4]: 5.6 nmol/mg/min

Q: Which results are given for `Cc1cc(OCC(=O)NN)cc(C)c1Cc1ccc(O)c(C(C)C)c1`?
A: Drug uptake [1]: 68.2 ng/g; Drug uptake [2]: 199.5 ng/g; Kp [3]: 0.58; Drug metabolism [4]: 3.8 nmol/mg/min

Q: Which Drug uptake [1] does the source give for `Cc1cc(OCC(=O)NCC(F)(F)F)cc(C)c1Cc1ccc(O)c(C(C)C)c1` here?
A: 59.4 ng/g

Q: What about the Drug uptake [2] of the same compound?
A: 80.2 ng/g

Q: What about the Kp [3] of the same compound?
A: 0.76

Q: What about the Drug metabolism [4] of the same compound?
A: 4.8 nmol/mg/min

Q: Which Drug uptake [1] does the source give for `Cc1cc(OCC(=O)N(C)C)cc(C)c1Cc1ccc(O)c(C(C)C)c1` here?
A: 32.2 ng/g

Q: And the Drug uptake [2]?
A: 10.4 ng/g

Q: And the Kp [3]?
A: 3.17

Q: And the Drug metabolism [4]?
A: 4.3 nmol/mg/min
